SIRT5 block: sirtuin-5 (human) deacylase inhibition | inhibition, % at 15 µM | 330,000 compounds, 1.1% hits | Q9NXA8 | Purified SirT5, succinyl-peptide AMC, trypsin-coupled fluorescence; in the data active means inhibition above about 15%
Target sequence (Q9NXA8 whole entry, looked up): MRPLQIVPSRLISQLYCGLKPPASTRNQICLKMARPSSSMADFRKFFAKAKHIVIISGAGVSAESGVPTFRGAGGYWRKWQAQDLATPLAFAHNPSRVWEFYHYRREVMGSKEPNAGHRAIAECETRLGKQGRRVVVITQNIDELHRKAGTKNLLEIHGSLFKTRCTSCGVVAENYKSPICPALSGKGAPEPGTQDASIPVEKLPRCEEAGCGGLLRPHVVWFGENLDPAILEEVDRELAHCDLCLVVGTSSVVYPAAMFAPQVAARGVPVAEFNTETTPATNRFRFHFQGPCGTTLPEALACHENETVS
miR122 inh: inhibitors of miR-122 in Huh7 cells; Huh7 miR-122 Renilla luciferase sensor, 48 h; neutral wells = 0, positive control = 100; 340,000 compounds, 0.3% hits; activation (reporter increase), % at 12.5 µM;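 active means mean replicate activation score at least 90 and every replicate individually at or above 90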;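 further: higher luciferase means less miR-122 activity so hits act as miR-122 inhibitors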
E-selectin induc: E-selectin induction on HUVECs; P16581; HUVEC E-selectin immunofluorescence imaging; normalized: neutral wells 0, TNF-alpha wells 100; activation, % at 7.58 µM; 260,000 compounds, 0.37% hits;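 active means mean E-selectin-positive cell signal at least 10% of the positive control, reached in at least 60% of replicates, without over 20% cell loss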
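material = human umbilical vein endothelial cells (HUVEC), E-selectin induction | quantity = 3,000 cells/well | medium = EGM-2 growth medium on 0.1% gelatin-coated wells | technique = immunofluorescence imaging | read-out basis = % PE-positive cells | control set = TNF-alpha positive control, DMSO neutral control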
FGF22 binding-1: shifts melting point of recombinant human FGF22; 340,000 compounds, 1.5% hits; Q9HCT0; recombinant FGF22 thermal shift, SYPRO orange fluorescence; percent of sucrose octasulfate shift, DMSO zero; activity (Tm shift, normalised), % at 9.99 µM; AID 651658;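 active means mean Tm shift, scaled 0 neutral to 100 positive control, at about 1.3% or above, every replicate too, limit read from the data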
Target sequence (Q9HCT0 whole entry, looked up): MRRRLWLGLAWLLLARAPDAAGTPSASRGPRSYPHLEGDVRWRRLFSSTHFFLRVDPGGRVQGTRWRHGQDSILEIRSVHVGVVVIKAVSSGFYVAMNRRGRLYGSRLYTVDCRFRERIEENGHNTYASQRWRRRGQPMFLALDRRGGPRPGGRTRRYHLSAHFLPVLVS
S100A4 MyoIIA: S100A4-myosin IIA interaction inhibition; P26447; S100A4/TAMRA-MyoIIA peptide fluorescence polarization; inhibition, % at 10.7 µM; 360,000 compounds, 0.14% hits;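 active means mean inhibition of at least 70% across replicates, with every replicate also reaching that level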
Target sequence (P26447 whole entry, looked up): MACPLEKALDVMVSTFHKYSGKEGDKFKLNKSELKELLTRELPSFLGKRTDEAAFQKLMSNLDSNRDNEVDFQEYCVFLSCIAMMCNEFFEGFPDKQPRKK
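Test system – S100A4 monomer (human) · Compound – single-point compound testing · Schedule – 5 min incubation before reading · Probe or stimulus – TAMRA-labelled myosin IIA heavy-chain peptide probe, 5 nM · Benchmarks – neutral control DMSO, positive control TFP · Medium – Calcium-containing HEPES buffer, pH 7.2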
FGF22 binding-2: binders of human FGF22 by thermal shift. shares compounds with FGF22 binding-1. recombinant FGF22 thermal shift, SYPRO orange fluorescence. thermal shift activity, °C (ΔTm) at 38 µM. 1,000 compounds, 2% hits. AID 720646;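 active means fitted rise in melting shift crosses a set limit at or below the top valid dose tested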
FGF22 TSA DP: FGF22 (human) binding by thermal shift. Thermal shift assay, SYPRO orange, melting temperature shift. 50 tested, under 10 active. shares compounds with FGF22 binding-1. Tm shift (activity), % at 38 µM;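 active means compounds whose fitted dose curve of melting temperature shift rises past a set threshold within the tested doses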
SYPRO no-protein: shows thermal shift signal without protein, FGF22 counter-screen; shares compounds with FGF22 binding-1; compound-only SYPRO orange thermal shift counter-screen, no protein; AC50, µM (series often up to 38 µM); 1,000 compounds, 2% hits;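 active means rising signal whose fitted curve reaches the 0.54 level within the top valid dose, showing a melting point, actives reach about 13 µM in these data; inactive means the rest, including activity in the opposite direction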; further: value is where the raw curve crosses a fixed level and not half-maximal
Of the large screens only hits and unclear results are named; the others gave an inactive call (follow-up assays come after a bar, where shown). Shown are actives, neighbours in structure and some others; about 2.5% of the full set was active somewhere.

O=C(CSCc1ccc(Cl)cc1)Nc1cc([N+](=O)[O-])ccc1O	none (no result: miR122 inh, E-selectin induc, FGF22 binding-1)
CC(=O)c1ccc(S(=O)(=O)N2CCN(CC(=O)Nc3ccc(Cl)c([N+](=O)[O-])c3)CC2)cc1	FGF22 binding-1 2.6 (no result: miR122 inh, E-selectin induc) | FGF22 binding-2 inactive | SYPRO no-protein inactive
C=C1CC(c2ccc(-c3ccccc3)cc2)OC1=O (centres undefined)	none (no result: miR122 inh, E-selectin induc)
COc1cc(C)c2c(c1C=O)Oc1c(c(C)c(O)c3c1C(O)OC3=O)OC2=O (centres undefined)	FGF22 binding-1 2.1 (no result: SIRT5 block, E-selectin induc) | FGF22 binding-2 inactive | SYPRO no-protein inactive
O=C(NCC[C@@H]1CC[C@@H](NC(=O)C2CCOCC2)[C@H](CO)O1)Nc1ccc(Cl)cc1	FGF22 binding-1 1.4 (no result: miR122 inh) | FGF22 binding-2 inactive | SYPRO no-protein inactive
Cc1sc2nc(CN(Cc3ccccc3)C(=O)NC3CCCCC3)[nH]c(=O)c2c1C	none (no result: SIRT5 block, E-selectin induc, FGF22 binding-1, S100A4 MyoIIA)
COC(=O)C[C@H]1CC[C@@H]2[C@@H](COc3ccc(NC(=O)Nc4cccc(C#N)c4)cc3C(=O)N2C)O1	FGF22 binding-1 2.0 | FGF22 binding-2 inactive | FGF22 TSA DP inactive | SYPRO no-protein inactive
CC(=O)Nc1cccc(C(=O)N2CCC(n3nccc3NC(=O)CC(C)C)CC2)c1	FGF22 binding-1 1.5 (no result: miR122 inh) | FGF22 binding-2 inactive | SYPRO no-protein inactive
O=C(C[C@H]1CC[C@H](NC(=O)c2ccncc2)[C@@H](CO)O1)NCc1ccncn1	none (no result: miR122 inh, FGF22 binding-1)
COc1ccc(C)cc1NC(=O)C1CCN(S(=O)(=O)c2cccs2)CC1	FGF22 binding-1 1.9 | FGF22 binding-2 inactive | SYPRO no-protein inactive
NC(=O)Nc1ccc(C(=O)OCC(=O)Nc2sccc2C(N)=O)cc1	FGF22 binding-1 1.5 (no result: miR122 inh, E-selectin induc) | FGF22 binding-2 inactive | SYPRO no-protein inactive
C[C@H](CO)N1C[C@H](C)[C@H](CN(C)C)Oc2ccc(NS(=O)(=O)c3cn(C)cn3)cc2C1=O	none (no result: E-selectin induc)
O=C(Nc1ccc(F)cc1)N[C@H]1CC[C@@H](CCn2cc(-c3ccccc3F)nn2)O[C@@H]1CO	FGF22 binding-1 1.7 (no result: miR122 inh) | FGF22 binding-2 inactive | SYPRO no-protein inactive
Cc1nn(-c2ccccc2)c(C)c1/C=N/NC(=O)c1cc(-c2cccs2)[nH]n1	FGF22 binding-1 1.6 (no result: miR122 inh, E-selectin induc) | FGF22 binding-2 inactive | SYPRO no-protein inactive
O=[N+]([O-])c1ccc(Cl)c(S(=O)(=O)Nc2ccc(S(=O)(=O)N3CCOCC3)cc2)c1	FGF22 binding-1 2.2 | FGF22 binding-2 inactive | SYPRO no-protein inactive
COc1ccc(S(=O)(=O)N(C)C[C@@H]2OCCCC[C@@H](C)Oc3ccc(NC(=O)C4CCCCC4)cc3C(=O)N([C@@H](C)CO)C[C@@H]2C)cc1	none
CCCC#Cc1ccc2c(c1)O[C@@H](CN(C)C(=O)c1cnccn1)[C@@H](C)CN([C@H](C)CO)S2(=O)=O	none
CCC(C)NCC(=O)Nc1cc(S(=O)(=O)N(CC)c2ccccc2)ccc1Cl (centres undefined)	none (no result: SIRT5 block, FGF22 binding-1, S100A4 MyoIIA)
CCCNC(=O)N1CC(=O)N2[C@H](CO)[C@@H](c3ccc(-c4cccc(C)c4)cc3)[C@@H]2C1	FGF22 binding-1 2.2 (no result: miR122 inh) | FGF22 binding-2 inactive | SYPRO no-protein inactive
CC(C)(C)NC(=O)N1CCC(CO)(Cc2ccccc2Cl)CC1	FGF22 binding-1 1.5 | FGF22 binding-2 inactive | SYPRO no-protein inactive
COc1ccc(CNC(=O)C[C@H]2C=C[C@H](NC(=O)Nc3ccc4c(c3)OCO4)[C@H](CO)O2)cc1	none (no result: miR122 inh)
C[C@H]1CN([C@@H](C)CO)C(=O)Cc2cc(NC(=O)CCC(F)(F)F)ccc2O[C@@H]1CN(C)C(=O)Nc1cccc2ccccc12	none (no result: SIRT5 block)
O=C(Cc1ccccc1)N1CC(=O)N2[C@H](CO)[C@H](c3ccc(C#CCc4ccccc4)cc3)[C@H]2C1	none (no result: miR122 inh, FGF22 binding-1)
C[C@@H]1CN([C@H](C)CO)C(=O)Cc2cc(NC(=O)Nc3ccccc3)ccc2O[C@@H]1CN(C)S(=O)(=O)c1cn(C)cn1	none
O=C(Nc1ccccc1)Nc1ccc2nnsc2c1	FGF22 binding-1 2.1 (no result: E-selectin induc) | FGF22 binding-2 inactive | SYPRO no-protein inactive
O=C(c1ccc(F)cc1)N1CC(=O)N2[C@@H](CO)[C@@H](c3ccc(C#CC4CCCC4)cc3)[C@@H]2C1	none (no result: miR122 inh, FGF22 binding-1)
CN(C)S(=O)(=O)n1cnc([C@@H]2[C@@H]3C(=O)OC[C@@H]3C[C@]23N=CN(Cc2ccccc2)C3=O)c1	FGF22 binding-1 28.9 (no result: SIRT5 block) | FGF22 binding-2 inactive | SYPRO no-protein inactive
COc1cc(OC)cc(C(=O)Nc2ccc(S(=O)(=O)Nc3nc(C)cc(C)n3)cc2)c1	FGF22 binding-1 1.4 (no result: miR122 inh, E-selectin induc) | FGF22 binding-2 inactive | SYPRO no-protein inactive
CCCS(=O)(=O)c1c(S(=O)(=O)CCC)c2c(N)cccn2c1C(=O)c1ccc(Br)cc1	none (no result: SIRT5 block, E-selectin induc, FGF22 binding-1, S100A4 MyoIIA)
NC1=NC2(CCCCC2)N=C(Nc2ccc(F)cc2F)N1	none (no result: SIRT5 block, E-selectin induc, FGF22 binding-1, S100A4 MyoIIA)
CC(=O)c1c(C)nc(-c2ccc(OCC(=O)Nc3ccc(F)cc3)cc2)n1O	FGF22 binding-1 2.3 | FGF22 binding-2 inactive | SYPRO no-protein inactive
CC(C)COc1ccc(S(=O)(=O)NNC(=O)c2cc3ccccc3o2)cc1	none (no result: SIRT5 block, E-selectin induc, FGF22 binding-1, S100A4 MyoIIA)
Nc1cccc(-c2nc3ccc(C(=O)c4ccccc4)cc3[nH]2)c1	FGF22 binding-1 12.9 (no result: miR122 inh) | FGF22 binding-2 inactive | FGF22 TSA DP inactive | SYPRO no-protein inactive
CN(C)S(=O)(=O)c1ccc(C(=O)OCc2ccc(C#N)cc2)cc1	none (no result: SIRT5 block, E-selectin induc, FGF22 binding-1, S100A4 MyoIIA)
C[C@@H]1CCCCO[C@H](CN(C)Cc2ccc(C(F)(F)F)cc2)[C@H](C)CN([C@H](C)CO)C(=O)c2cc(NC(=O)c3ccccc3)ccc2O1	none
O=C(Nc1ccc(F)cc1)N[C@H]1CC[C@@H](CCn2cc(-c3ccccc3F)nn2)O[C@H]1CO	FGF22 binding-1 1.4 (no result: miR122 inh) | FGF22 binding-2 inactive | SYPRO no-protein inactive
CCOC(=O)N1CCc2c(sc(NC(=O)C3COc4ccccc4O3)c2C(N)=O)C1 (centres undefined)	FGF22 binding-1 28.7 (no result: miR122 inh) | FGF22 binding-2 inactive | SYPRO no-protein inactive
O=C(C[C@H]1C=C[C@H](NC(=O)Cc2cccnc2)[C@@H](CO)O1)Nc1ccccc1	none (no result: miR122 inh)
O=C(NCC1CCOCC1)c1ccc2nc(Cc3cccc(Cl)c3)oc2c1	FGF22 binding-1 1.4 | FGF22 binding-2 inactive | SYPRO no-protein inactive
C[C@@H]1CCCCO[C@@H](CN(C)S(=O)(=O)c2cccs2)[C@@H](C)CN([C@@H](C)CO)C(=O)c2cc(NS(=O)(=O)c3cn(C)cn3)ccc2O1	none (no result: E-selectin induc)
COc1cc(OC)c(C(=O)OCN2C(=O)c3ccccc3C2=O)cc1OC	none (no result: miR122 inh, E-selectin induc)
COc1ccccc1NC(=O)COc1ccc(/C=N/NS(=O)(=O)c2ccc(C)cc2)cc1	none (no result: SIRT5 block, E-selectin induc, FGF22 binding-1, S100A4 MyoIIA)
Oc1ccc(/C=N/N=C/c2ccc(O)c(O)c2)cc1O	FGF22 binding-1 1.5 | FGF22 binding-2 inactive | SYPRO no-protein 10.5µM
COc1cccc(S(=O)(=O)N[C@@H]2C=C[C@H](CC(=O)NC3Cc4ccccc4C3)O[C@@H]2CO)c1	none (no result: miR122 inh)
CCOc1cc(-c2nc(C)c(C(C)=O)n2O)ccc1OCC(=O)Nc1ccc(F)cc1	FGF22 binding-1 2.7 (no result: miR122 inh) | FGF22 binding-2 inactive | SYPRO no-protein inactive
Nc1ccc(C(=O)N/N=C/c2c[nH]c3ccccc23)cc1	FGF22 binding-1 2.7 | FGF22 binding-2 inactive | FGF22 TSA DP inactive | SYPRO no-protein inactive
